From ChEMBL document CHEMBL1142748, “The tert-butyl dimethyl silyl group as an enhancer of drug cytotoxicity against human tumor cells” (Bioorg Med Chem Lett, 2005)
Calls of active or inactive are those of the source. The rule behind the calls is not given here.

Tests used:
HL-60 [1] = experiment: Concentration required for 50% reduction of cellular net growth of HL60 human leukemia cells; format: functional
In short: (§1)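 HL60 leukemia cells were grown in 96-well format following a modified NCI protocol. Compounds in DMSO were tested in duplicate at five 10-fold dilutions, and controls received equivalent DMSO. After 48 h exposure, cells were fixed with ice-cold 80% (w/v) TCA for 60 min at 4 °C, then stained by SRB and read at OD 490 nm. Percent growth came from start versus end OD, corrected for medium-only background. GI50 and TGI were read from dose–response curves as the mean of 2–4 experiments ± SD.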

MCF7S [2] = experiment: Concentration required for 50% reduction of cellular net growth of MCF-7 human breast cancer cells; format: functional
In short: as §1, with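 “MCF7 breast cancer cells” for “HL60 leukemia cells”, “ice-cold 50%” for “ice-cold 80%”, “for medium” for “for medium-only”, “were taken” for “were read”, “from” for “from dose–response”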

HL-60 [3] = experiment: Concentration required for 50% reduction of cellular net growth of HL60 human leukemia cells; na=no activity; format: functional, cell-based; in short: as §1
MCF7S [4] = experiment: Concentration required for 50% reduction of cellular net growth of MCF-7 human breast cancer cells;na=no activity; format: functional, cell-based
In short: as §1, with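 “MCF7 breast cancer cells” for “HL60 leukemia cells”, “ice-cold 50%” for “ice-cold 80%”, “for medium” for “for medium-only”, “were taken” for “were read”, “from” for “from dose–response”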

MCF7S [5] = experiment: Concentration required for Total growth inhibition of MCF-7 human breast cancer cells; format: functional
In short: as §1, with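 “MCF7 breast cancer cells” for “HL60 leukemia cells”, “ice-cold 50%” for “ice-cold 80%”, “for medium” for “for medium-only”, “were taken” for “were read”, “from” for “from dose–response”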

HL-60 [6] = experiment: Concentration required for Total growth inhibition of HL60 human leukemia cells; format: functional; in short: as §1
MCF7S [7] = experiment: Concentration required for 50% reduction of cellular net growth of MCF-7 human breast cancer cells; na=no activity; format: functional, cell-based
In short: as §1, with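 “MCF7 breast cancer cells” for “HL60 leukemia cells”, “ice-cold 50%” for “ice-cold 80%”, “for medium” for “for medium-only”, “were taken” for “were read”, “from” for “from dose–response”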

HL-60 [8] = experiment: Lethal concentration required for net loss in 50% of HL60 human leukemia cells; format: functional; details: read-out: LC50 (the source's name)
In short: (§2)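 Modified NCI protocol with SRB read-out after 48 h drug exposure. Compounds were diluted from a DMSO stock at 400× the top final concentration, at five 10-fold dilutions in duplicate, with DMSO-matched controls. Cells were fixed with ice-cold TCA (80% w/v for HL60, 50% w/v for MCF7) for 60 min at 4 °C. OD was read at 490 nm and corrected for medium-only background. Percent growth came from OD at the start versus the end of exposure. LC50 is the concentration giving net loss of 50% of cells, from dose-response curves; values are means of 2–4 experiments.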

MCF7S [9] = experiment: Lethal concentration required for net loss in 50% of MCF-7 human breast cancer cells; format: functional; details: read-out: LC50 (the source's name); in short: as §2

Row | Compound | GI50 (HL-60 [1]) [µM] | GI50 (MCF7S [2]) | GI50 (HL-60 [3]) | TGI (MCF7S [5]) [µM] | also measured
1 | CC(C)(C)[Si](C)(C)O[C@H]1CCCO[C@@H]1CCO | 46 | 55 µM | – | – | –
2 | C=CCO[C@H]1CCCO[C@@H]1CC=O | – | – | inactive | – | –
3 | OC/C=C/[C@H]1OCCC[C@@H]1O | – | – | inactive | – | GI50 (MCF7S [4]): inactive
4 | CC(C)(C)[Si](C)(C)O[C@H]1CCCO[C@@H]1C/C=C/CO | 27 | 25 µM | – | 83 | –
5 | CC(C)(C)[Si](C)(C)O[C@H]1CCCO[C@@H]1/C=C/CO | 31 | 61 µM | – | – | –
6 | COC(=O)/C=C\[C@H]1OCCC[C@@H]1O[Si](C)(C)C(C)(C)C | – | 32 µM | inactive | 82 | –
7 | COC(=O)/C=C/C[C@H]1OCCC[C@@H]1O[Si](C)(C)C(C)(C)C | 22 | 18 µM | – | 48 | TGI (HL-60 [6]): 77 µM
8 | COC(=O)/C=C/C[C@H]1OCCC[C@@H]1OC(=O)c1ccccc1 | – | inactive | inactive | – | –
9 | COC(=O)/C=C/C[C@H]1OCCC[C@@H]1OC(C)=O | – | – | inactive | – | GI50 (MCF7S [7]): inactive
10 | CC(C)(C)[Si](C)(C)OC/C=C/[C@H]1OCCC[C@@H]1O | – | 86 µM | inactive | – | –
11 | COC(=O)/C=C/C[C@H]1OCCC[C@@H]1O | – | – | inactive | – | GI50 (MCF7S [4]): inactive
12 | CC(C)(C)[Si](C)(C)O[C@H]1CCCO[C@@H]1/C=C\CO | 26 | 6.4 µM | – | 23 | TGI (HL-60 [6]): 64 µM; CC50 (HL-60 [8]): 88 µM; CC50 (MCF7S [9]): 63 µM
13 | COC(=O)/C=C/[C@H]1OCCC[C@@H]1O[Si](C)(C)C(C)(C)C | 22 | 24 µM | – | 80 | TGI (HL-60 [6]): 69 µM; CC50 (MCF7S [9]): 94 µM
14 | CC(C)(C)[Si](C)(C)O[C@H]1CCCO[C@@H]1CC#N | – | – | inactive | – | –
15 | CC(C)(C)[Si](C)(C)O[C@H]1CCCO[C@@H]1CC=O | 40 | 21 µM | – | 82 | –
